Experimental data taken from ChEMBL document CHEMBL4689842, “EUbOPEN Chemogenomics Library wave 1” (2021).
Where “and” joins values, the source holds several entries; their conditions need not be identical. Identical values can stand only once.

System: U2OS
Assay: Multiplex assay against U2OS
Assay type: toxicity, cell-based
Settings: human
Summary of the method: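 Live cells were stained at seeding with Hoechst33342, BioTracker Green Microtubule Cytoskeleton Dye, MitoTracker Red and Annexin V Alexa Fluor 680, then imaged on a CQ1 microscope at 37°C and 5% CO2 after compound addition. CellPathfinder machine-learning gating split cells into Hoechst high-intensity objects or normal cells. Normal cells were split into healthy, pyknosed or fragmented nuclei, and pyknosed cells into mitotic or apoptotic. Tubulin, mitochondrial-mass and membrane-permeability phenotypes are per cents of healthy-nucleus cells.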

[1] = 12 h, 1 µM, compound concentration 1 uM, replicate 1
[2] = 12 h, 1 µM, compound concentration 1 uM, replicate 2
[3] = 24 h, 1 µM, compound concentration 1 uM, replicate 1
[4] = 24 h, 1 µM, compound concentration 1 uM, replicate 2
[5] = 12 h, 10 µM, compound concentration 10 uM, replicate 1
[6] = 12 h, 10 µM, compound concentration 10 uM, replicate 2
[7] = 24 h, 10 µM, compound concentration 10 uM, replicate 1
[8] = 24 h, 10 µM, compound concentration 10 uM, replicate 2

## Cc1cc(C)c(-n2ccn3nc(-c4cccnc4)cc23)cc1NC(=O)c1cc(C#N)cc(S(F)(F)(F)(F)F)c1 [BAY-826]
[1]
  Population Apoptotic (%): 68% and 80%
  Population Fragmented Nuclei (%): 11% and 8%
  Population Healthy Nuclei (%): 75% and 87%
  Population Hoechst High Intensity Objects (%): 4%
  Population Membrane Permeable-Phenotype (%): 45% and 44%
  Population Mitochondria Different-Phenotype (%): 41% and 26%
  Population Mitotic Cells (%): 31% and 20%
  Population Normal (%): 95%
  Population Pyknosed Nuclei (%): 13% and 5%
  Population Tubulin-Different-Phenotype (%): 99% and 93%
  Total Cell Count: 168 and 105
[2]
  Population Apoptotic (%): 75% and 78%
  Population Fragmented Nuclei (%): 13% and 15%
  Population Healthy Nuclei (%): 81% and 69%
  Population Hoechst High Intensity Objects (%): 11% and 12%
  Population Membrane Permeable-Phenotype (%): 36% and 35%
  Population Mitochondria Different-Phenotype (%): 27% and 79%
  Population Mitotic Cells (%): 25% and 21%
  Population Normal (%): 88% and 87%
  Population Pyknosed Nuclei (%): 15%
  Population Tubulin-Different-Phenotype (%): 68% and 100%
  Total Cell Count: 85
[3]
  Population Apoptotic (%): 50% and 85%
  Population Fragmented Nuclei (%): 9%
  Population Healthy Nuclei (%): 82% and 53%
  Population Hoechst High Intensity Objects (%): 5%
  Population Membrane Permeable-Phenotype (%): 36% and 51%
  Population Mitochondria Different-Phenotype (%): 44% and 78%
  Population Normal (%): 94%
  Population Tubulin-Different-Phenotype (%): 63%
  Total Cell Count: 134 and 155
[4]
  Population Apoptotic (%): 80% and 70%
  Population Fragmented Nuclei (%): 19% and 10%
  Population Healthy Nuclei (%): 50% and 78%
  Population Hoechst High Intensity Objects (%): 13% and 9%
  Population Membrane Permeable-Phenotype (%): 56% and 28%
  Population Mitotic Cells (%): 19% and 30%
  Population Normal (%): 87% and 90%
  Population Pyknosed Nuclei (%): 29% and 11%
  Population Tubulin-Different-Phenotype (%): 100% and 48%
  Total Cell Count: 100 and 98

## CNC(=O)Nc1ccc2c(c1)[C@@]1(CC2)OC(=O)N(CC(=O)N(Cc2ccc(F)cc2)[C@@H](C)C(F)(F)F)C1=O [A-486]
[1]
  Population Apoptotic (%): 47%
  Population Fragmented Nuclei (%): 4%
  Population Healthy Nuclei (%): 81%
  Population Hoechst High Intensity Objects (%): 4%
  Population Membrane Permeable-Phenotype (%): 63%
  Population Mitochondria Different-Phenotype (%): 11%
  Population Mitotic Cells (%): 52%
  Population Normal (%): 95%
  Population Pyknosed Nuclei (%): 14%
  Population Tubulin-Different-Phenotype (%): 57%
  Total Cell Count: 248
[2]
  Population Apoptotic (%): 75%
  Population Fragmented Nuclei (%): 7%
  Population Healthy Nuclei (%): 88%
  Population Hoechst High Intensity Objects (%): 11%
  Population Membrane Permeable-Phenotype (%): 59%
  Population Mitochondria Different-Phenotype (%): 19%
  Population Mitotic Cells (%): 25%
  Population Normal (%): 88%
  Population Pyknosed Nuclei (%): 4%
  Population Tubulin-Different-Phenotype (%): 60%
  Total Cell Count: 105
[5]
  Population Apoptotic (%): 27%
  Population Fragmented Nuclei (%): 3%
  Population Healthy Nuclei (%): 85%
  Population Hoechst High Intensity Objects (%): 1%
  Population Membrane Permeable-Phenotype (%): 9%
  Population Mitochondria Different-Phenotype (%): 19%
  Population Mitotic Cells (%): 72%
  Population Normal (%): 99%
  Population Pyknosed Nuclei (%): 11%
  Population Tubulin-Different-Phenotype (%): 12%
  Total Cell Count: 201
[6]
  Population Apoptotic (%): 33%
  Population Fragmented Nuclei (%): 6%
  Population Healthy Nuclei (%): 83%
  Population Hoechst High Intensity Objects (%): 11%
  Population Membrane Permeable-Phenotype (%): 21%
  Population Mitochondria Different-Phenotype (%): 26%
  Population Mitotic Cells (%): 66%
  Population Normal (%): 88%
  Population Pyknosed Nuclei (%): 10%
  Population Tubulin-Different-Phenotype (%): 28%
  Total Cell Count: 102
[3]
  Population Apoptotic (%): 33%
  Population Fragmented Nuclei (%): 3%
  Population Healthy Nuclei (%): 89%
  Population Hoechst High Intensity Objects (%): 4%
  Population Membrane Permeable-Phenotype (%): 45%
  Population Mitochondria Different-Phenotype (%): 14%
  Population Mitotic Cells (%): 66%
  Population Normal (%): 95%
  Population Pyknosed Nuclei (%): 6%
  Population Tubulin-Different-Phenotype (%): 30%
  Total Cell Count: 329
[4]
  Population Apoptotic (%): 75%
  Population Fragmented Nuclei (%): 7%
  Population Healthy Nuclei (%): 88%
  Population Hoechst High Intensity Objects (%): 7%
  Population Membrane Permeable-Phenotype (%): 44%
  Population Mitochondria Different-Phenotype (%): 18%
  Population Mitotic Cells (%): 25%
  Population Normal (%): 92%
  Population Pyknosed Nuclei (%): 3%
  Population Tubulin-Different-Phenotype (%): 27%
  Total Cell Count: 115
[7]
  Population Apoptotic (%): 46%
  Population Fragmented Nuclei (%): 2%
  Population Healthy Nuclei (%): 92%
  Population Hoechst High Intensity Objects (%): 0%
  Population Membrane Permeable-Phenotype (%): 5%
  Population Mitochondria Different-Phenotype (%): 14%
  Population Mitotic Cells (%): 53%
  Population Normal (%): 99%
  Population Pyknosed Nuclei (%): 5%
  Population Tubulin-Different-Phenotype (%): 17%
  Total Cell Count: 277
[8]
  Population Apoptotic (%): 40%
  Population Fragmented Nuclei (%): 5%
  Population Healthy Nuclei (%): 90%
  Population Hoechst High Intensity Objects (%): 9%
  Population Membrane Permeable-Phenotype (%): 14%
  Population Mitochondria Different-Phenotype (%): 33%
  Population Mitotic Cells (%): 60%
  Population Normal (%): 90%
  Population Pyknosed Nuclei (%): 4%
  Population Tubulin-Different-Phenotype (%): 37%
  Total Cell Count: 126
